Calls of active or inactive are those of the source. The rule behind the calls is not given here.
Experiments:
HT-1080 = assay: Antiproliferative activity against human HT1080 cells after 48 hrs by SRB assay; assay type: functional, cell-based; conditions: HT-1080, 48 h
In short: (§1)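 Cells grown in DMEM with 5% FBS at 37 C; seeded per well at 2.5 x 10^3 (HT-1080), 4.0 x 10^3 (HT-29), 3.0 x 10^3 (M21) or 2.5 x 10^3 (MCF7). Drugs from 40 mM DMSO stock, serial dilutions, final 100 µM to 78 nM, DMSO <0.5%.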

HT-29 = assay: Antiproliferative activity against human HT-29 cells after 48 hrs by SRB assay; assay type: functional, cell-based; conditions: HT-29, 48 h; in short: as §1
M21 [1] = assay: Antiproliferative activity against human M21 cells after 48 hrs by SRB assay; assay type: functional, cell-based; conditions: M21, 48 h; in short: as §1
MCF7 = assay: Antiproliferative activity against human MCF7 cells after 48 hrs by SRB assay; assay type: functional, cell-based; conditions: MCF7, 48 h; in short: as §1
M21 [2] = assay: Induction of DNA damage in human M21 cells assessed as increase in gammaH2Ax level at 5 times IC50 after 24 hrs by immunofluorescence based epifluorescence microscopy; assay type: functional, cell-based
In short: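 M21 cells (1 x 10^5) on fibronectin-coated (5 µg/mL, 1 h, 37 C) cover slides, 24 h attachment, then drug for 24 h; DMSO 0.25% in medium as control. Fixed with 3.7% formaldehyde, permeabilized with 0.1% saponin/3% BSA, mouse anti-H2AX pS139 (1:8000), DAPI nuclear stain; γH2AX foci imaged by epifluorescence microscopy.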

[3] = Alkylating activity at DNA (unknown origin) after 90 mins by colorimetric NBP assay; assay type: functional
In short: (§2)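 NBP alkylation kinetics (Bardos colorimetric method): 400 nmol drug in 1 mL ethanol mixed with 1 mL NBP (10% v/v in 95% ethanol), 1 mL 50 mM acetate buffer pH 4.3 and 1 mL ethanol, kept on ice, then heated at 80 C in shaking water bath; stopped on ice 5 min after 0, 30, 60, 90 min. Rate constant from linear regression of absorbance curve; chlorambucil as positive control.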

[4] = Alkylating activity at DNA (unknown origin) after 90 mins by colorimetric NBP assay relative to chlorambucil; assay type: functional; in short: as §2
M21 [5] = assay: Cell cycle arrest in human M21 cells assessed as accumulation at S phase at 2 times IC50 after 24 hrs by DAPI staining based flow cytometry relative to control
M21 [6] = assay: Cell cycle arrest in human M21 cells assessed as accumulation at G2/M phase at 2 times IC50 after 24 hrs by DAPI staining based flow cytometry relative to control
M21 [7] = assay: Cell cycle arrest in human M21 cells assessed as accumulation at G0/G1 phase at 2 times IC50 after 24 hrs by DAPI staining based flow cytometry relative to control
M21 [8] = assay: Cell cycle arrest in human M21 cells assessed as accumulation at sub-G1 phase at 2 times IC50 after 24 hrs by DAPI staining based flow cytometry relative to control
M21 [9] = assay: Cell cycle arrest in human M21 cells assessed as accumulation at sub-G1 phase at 2 times IC50 after 24 hrs by DAPI staining based flow cytometry relative to control; assay type: functional
In short: (§3)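 Flow cytometry in M21 cells seeded in six-well plates, allowed 24 h, then exposed 24 h to drug (2- or 5-fold IC50); DMSO 0.5% control. Trypsinized, PBS-washed, fixed in ice-cold EtOH, stained with 2 mg/mL DAPI in PBS; sub-G1, G0/G1, S and G2/M fractions measured on LSR II cytometer.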

M21 [10] = assay: Cell cycle arrest in human M21 cells assessed as accumulation at G0/G1 phase at 2 times IC50 after 24 hrs by DAPI staining based flow cytometry relative to control; assay type: functional; in short: as §3
M21 [11] = assay: Cell cycle arrest in human M21 cells assessed as accumulation at S phase at 2 times IC50 after 24 hrs by DAPI staining based flow cytometry relative to control; assay type: functional; in short: as §3
M21 [12] = assay: Cell cycle arrest in human M21 cells assessed as accumulation at G2/M phase at 2 times IC50 after 24 hrs by DAPI staining based flow cytometry relative to control; assay type: functional; in short: as §3
M21 [13] = assay: Induction of DNA damage in human M21 cells assessed as increase in gammaH2Ax level at 5 times IC50 after 24 hrs by immunofluorescence based epifluorescence microscopy
M21 [14] = assay: Cell cycle arrest in human M21 cells assessed as accumulation at sub-G1 phase at 1.8 uM after 24 hrs by DAPI staining based flow cytometry relative to control; assay type: functional; in short: as §3
M21 [15] = assay: Cell cycle arrest in human M21 cells assessed as accumulation at G0/G1 phase at 1.8 uM after 24 hrs by DAPI staining based flow cytometry relative to control; assay type: functional; in short: as §3
M21 [16] = assay: Cell cycle arrest in human M21 cells assessed as accumulation at S phase at 1.8 uM after 24 hrs by DAPI staining based flow cytometry relative to control; assay type: functional; in short: as §3
M21 [17] = assay: Cell cycle arrest in human M21 cells assessed as accumulation at G2/M phase at 1.8 uM after 24 hrs by DAPI staining based flow cytometry relative to control; assay type: functional; in short: as §3

SMILES	IC50 (HT-1080)	IC50 (HT-29)	IC50 (M21 [1])	IC50 (MCF7)	Activity (M21 [2])	K [3]	fold change (FC) [4]	Activity (M21 [5])	Activity (M21 [6])	Activity (M21 [7])	Activity (M21 [8])	Activity (M21 [9])	Activity (M21 [10])	Activity (M21 [11])	Activity (M21 [12])	Activity (M21 [13])	Activity (M21 [14])	Activity (M21 [15])	Activity (M21 [16])	Activity (M21 [17])
CCNC(=O)Nc1ccc(S(=O)(=O)Oc2ccccc2C(C)C)cc1	0.25 µM	1.1 µM	4.7 µM	10 µM	Active	0.37 ×10⁻³ /s	14	31.5%	8.9%	58.8%	0.8%	–	–	–	–	–	–	–	–	–
O=C(NCCCCl)Nc1ccc(S(=O)(=O)Oc2ccccc2I)cc1	2.8 µM	9.6 µM	4.6 µM	7.6 µM	Active	0.12 ×10⁻³ /s	44	32%	13.5%	54.4%	0.1%	–	–	–	–	–	–	–	–	–
O=C(CCCl)Nc1ccc(S(=O)(=O)Oc2ccccc2I)cc1	4.2 µM	14 µM	12 µM	8.9 µM	–	0.063 ×10⁻³ /s	84	–	–	–	–	0.2%	27.5%	34.9%	37.4%	Active	–	–	–	–
CC(C)c1ccccc1OS(=O)(=O)c1ccc(NC(=O)NCCCCl)cc1	2.7 µM	6.9 µM	9.3 µM	7.4 µM	Active	0.033 ×10⁻³ /s	160	38.6%	17.2%	43.4%	0.8%	–	–	–	–	–	–	–	–	–
CC(C)c1ccccc1OS(=O)(=O)c1ccc(NC(=O)CCCl)cc1	6.5 µM	16 µM	14 µM	9 µM	–	0.024 ×10⁻³ /s	220	–	–	–	–	0.1%	33.7%	35.6%	30.6%	Active	–	–	–	–
CC[C@@]1(O)C(=O)OCc2c1cc1n(c2=O)Cc2cc3c(CN(C)C)c(O)ccc3nc2-1 [TOPOTECAN]	0.5 µM	–	–	0.2 µM	–	–	–	–	–	–	–	–	–	–	–	–	0.1%	45.2%	31.9%	22.8%
CCC(=O)Nc1ccc(S(=O)(=O)Oc2ccccc2I)cc1	7.2 µM	11 µM	11 µM	8.1 µM	–	0.49 ×10⁻³ /s	11	–	–	–	–	0.2%	60.4%	28%	11.4%	Active	–	–	–	–
CCC(=O)Nc1ccc(S(=O)(=O)Oc2ccccc2C(C)C)cc1	2.1 µM	7.4 µM	11 µM	11 µM	–	0.31 ×10⁻³ /s	17	–	–	–	–	0.6%	39.6%	44.4%	15.4%	Active	–	–	–	–
CCCC(=O)Nc1ccc(S(=O)(=O)Oc2ccccc2C(C)C)cc1	0.95 µM	4.9 µM	6.1 µM	6.6 µM	–	0.37 ×10⁻³ /s	14	–	–	–	–	0.7%	40%	43.8%	15.5%	Active	–	–	–	–
CCCNC(=O)Nc1ccc(S(=O)(=O)Oc2ccccc2I)cc1	0.7 µM	6.8 µM	5.4 µM	2.9 µM	Active	0.4 ×10⁻³ /s	13	26.6%	10.7%	62.6%	0.1%	–	–	–	–	–	–	–	–	–
CC(C)c1ccccc1OS(=O)(=O)c1ccc(NC(=O)C(C)(C)C)cc1	11 µM	15 µM	6.2 µM	6.5 µM	–	0.007 ×10⁻³ /s	780	–	–	–	–	0.4%	36.7%	46.9%	16%	Active	–	–	–	–
CCNC(=O)Nc1ccc(S(=O)(=O)Oc2ccccc2I)cc1	0.14 µM	5.3 µM	5.6 µM	1.1 µM	Active	0.12 ×10⁻³ /s	42	23.4%	8.7%	67.6%	0.3%	–	–	–	–	–	–	–	–	–

— ChEMBL document CHEMBL4270536, “Preparation, characterisation and biological evaluation of new N-phenyl amidobenzenesulfonates and N-phenyl ureidobenzenesulfonates inducing DNA double-strand breaks. Part 3. Modulation of ring A” (Eur J Med Chem, 2018)
